Test results: PubChem BioAssay AID2656 (Broad Institute, 2010)
Activity calls are given as the source filed them.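 Rule for the calls: active = mean inhibition of serotonin release over both replicates above 50%; inactive = mean inhibition at or below 50%.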

system: Human washed platelets, SFLLRN-induced 14C-serotonin release; assay: inhibition of SFLLRN-induced dense granule secretion, late-stage follow-up, mechanism study for platelet granule secretion inhibitor project, cell-based, 14C-serotonin release, radioactive (AID 2656); conditions: at 10 µM; hits give high values
Summary of the method: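 Material: washed platelets preloaded with 14C-serotonin / Input: 2x10^8 platelets/mL / Medium: HEPES-Tyrodes buffer for resuspended platelets / Reagent: SFLLRN peptide 5 µM plus imipramine 5 µM blocking reuptake / Dosing: single compound dose of 10 µM / Timing: compound pre-incubation 15 min, SFLLRN stimulation 15 min / Technique: beta scintillation counting of supernatant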

SMILES	inhibition
CCOc1ccc2nc(NCCO)[nH]c2c1	9.75% (inactive)
O=C(Oc1ccc(Cl)cc1)c1ccc(COC(=O)c2cnccn2)cc1	0.5% (inactive)
COC(=O)c1nn(-c2ccc3c(c2)CCN3C(C)=O)cc1O	12.8% (inactive)
CC(=O)Oc1ccc(-c2nc(-c3cccnc3)no2)cc1	-5.2% (inactive)
COc1ccc(C(=O)Nc2ccc(N3CCOCC3)cc2)cc1OC	9.3% (inactive)
COC(=O)c1ccccc1NC(=O)Nc1ccc2c(c1)OCO2	15.4% (inactive)
COc1cc2c(cc1OC)-c1cc(Nc3ccccc3C)nc(=O)n1CC2	94.8%
